From PubChem
A selection: hits, their analogues and other compounds. The true share with any hit is near 2.7%.
BB579 growth dn: chemicals that inhibit yeast BB579 growth in restrictive medium (lifespan-shortening candidates); S. cerevisiae BB579 growth, OD615, 48 h; inhibition, % at 10 µM; 0.51% of 140,000 active;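 active = inhibition above a set limit, 3 SD over the mean compound inhibition, cut at about 44% in these data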
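Test system: S. cerevisiae DeaD strain BB579 yeast; Medium: restrictive CSMM-D medium; Compound: one dose, 10 µM compound with 0.25% DMSO; Incubation: 4 h cell preincubation, 48 h compound exposure, 30 °C humidified; Signal: OD at 615 nm; Benchmarks: amphotericin B at 10 µg/mL as positive control.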
RAM inhibit: yeast RAM network inhibition. S. cerevisiae dse1pr::URA3 reporter, 5-FOA growth OD615, 2 d; analog-sensitive cbk1-as2 kinase mutant strain. inhibition, % at 50 µM. 1.8% of 190,000 active. AID 868;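 active = inhibition above a set limit, 3 SD over mean compound inhibition, cut at about 8.4% in these data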;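 also: 0% = DMSO-only wells with no growth and 100% = 10 µM 1-NA-PP1 full growth; inhibition rescues growth on 5-FOA so higher OD means more RAM inhibition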
sdo1 growth: sdo1-depleted yeast growth rescue; AID 817; 0.21% of 140,000 active; S. cerevisiae sdo1-depleted JHY4D growth rescue, OD600 30 h; stronger effect = higher value; pdr5 snq2 efflux-pump mutant strain; z-score at 10 µM;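 active = z-score above 3 at both the 24 hr and the 30 hr optical density reads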;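 also: z-score against mean and SD of all compound wells on the same plate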
Yeast lifespan up: yeast lifespan extension; S. cerevisiae growth with nicotinamide, OD615; deaD strain in restrictive glucose medium; AID 775; 0.68% of 130,000 active; inhibition of the nicotinamide effect, % at 10 µM;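 active = inhibition above a set limit, placed 3 SD over the median of all compounds, cut at about 26% in these data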;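 also: 0% = nicotinamide-treated wells and 100% = cells grown without nicotinamide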
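Measured by: optical density (absorbance) at 615 nm; System: modified budding yeast, DeaD strain; Medium: restrictive CSMM-D dextrose medium; Timing: 4 h preincubation then 48 h treatment at 30 °C.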
* marks the source's active call; other numbers are inactive results.

Screening COc1cccc(C(=O)Nc2ccc(S(=O)(=O)NCc3ccco3)cc2)c1 returned BB579 growth dn -19, RAM inhibit 3, sdo1 growth 0.14 and Yeast lifespan up -3.
Screening CCCSc1ccc(C(=O)Nc2ccc(Cl)cc2)cn1 returned RAM inhibit 2.
COc1ccccc1C(=O)Nc1sc(C(=O)N2CCCC2)c(C)c1C#N was read as RAM inhibit 8.5*.
Screening CCOC(=O)CNC(=S)N(Cc1ccccc1)Cc1ccccc1F returned RAM inhibit 7.
Screening Cc1noc(C)c1C(=O)OCC(=O)Nc1cc(Cl)ccc1Oc1ccccc1 returned BB579 growth dn -65, RAM inhibit 11*, sdo1 growth 0.98 and Yeast lifespan up -1.
`COc1ccc(C(=O)NC(=S)Nc2cccc(NC(=O)c3ccco3)c2)cc1[N+](=O)[O-]` gave BB579 growth dn -8, RAM inhibit 2, sdo1 growth 0.08 and Yeast lifespan up -6.
For CSc1nnc(C)c(=O)n1COC(=O)c1cc(Cl)ccc1[N+](=O)[O-] the results were RAM inhibit 0.
For COc1ccc2c(c1)C(C)CC(C)(C)N2C(=O)NC1CCCCC1 (stereo not given) the results were BB579 growth dn -40, RAM inhibit 2, sdo1 growth -0.4 and Yeast lifespan up 27*.
For O=C(O)C1CC=CCC1C(=O)Nc1cccc(F)c1 (stereo not given) the results were BB579 growth dn -36, RAM inhibit 1, sdo1 growth 0.56 and Yeast lifespan up 2.
Screening COc1ccc2c(c1)O[C@@H](c1cccc(C(F)(F)F)c1)[C@H](OC(=O)NCCc1ccc(OC)c(OC)c1)C2=O returned BB579 growth dn -18, RAM inhibit 3, sdo1 growth 0.45 and Yeast lifespan up 19.
For Cc1ccc(C(=O)Nc2ccccc2C(=O)NCc2ccccc2)cc1 the results were BB579 growth dn -10, RAM inhibit 8.6*, sdo1 growth -0.93 and Yeast lifespan up -5.
Screening O=C(CN(Cc1ccccc1)S(=O)(=O)c1cccc(C(F)(F)F)c1)NC1CCCCC1 returned BB579 growth dn -41, RAM inhibit 8.8*, sdo1 growth -1.2 and Yeast lifespan up 10.
`Cc1cccc(C(=O)Nc2cc(OCc3cccc(F)c3)c(Cl)cc2Cl)c1` gave BB579 growth dn -60, RAM inhibit 9.4*, sdo1 growth -0.81 and Yeast lifespan up -15.
For COc1ccc(OCc2nnc(SCC(N)=O)n2-c2ccccc2OC)cc1 the results were BB579 growth dn 0, RAM inhibit 0, sdo1 growth -0.67 and Yeast lifespan up -8.
For COc1ccc(-c2nc(CSCC(=O)NCc3ccc4c(c3)OCO4)c(C)o2)cc1OC the results were BB579 growth dn 4, RAM inhibit 0, sdo1 growth -0.22 and Yeast lifespan up -6.
CCCn1c(=O)[nH]c(=O)c2c1nc(-c1ccccc1)n2CCN1CCOCC1 was read as BB579 growth dn 2, RAM inhibit -1, sdo1 growth 0.28 and Yeast lifespan up 57*.
Screening O=C(O)CCCCn1c(SCC(=O)Nc2ccccc2C(F)(F)F)nc2ccsc2c1=O returned BB579 growth dn -59, RAM inhibit 8.7*, sdo1 growth 1.1 and Yeast lifespan up 13.
Screening CCOc1ccccc1C(=O)N[C@H](C(=O)OCc1cc(=O)oc2cc(C)ccc12)C(C)C returned BB579 growth dn -30, RAM inhibit 9.7*, sdo1 growth -0.58 and Yeast lifespan up 7.
`Cc1ccc(/C=C/C(=O)O)cc1S(=O)(=O)Nc1ccc2c(c1)OCO2` gave RAM inhibit 8.8*.
For O=C(OC(c1ccccc1)c1nccc2ccccc12)c1cc([N+](=O)[O-])cc([N+](=O)[O-])c1 (stereo not given) the results were BB579 growth dn -28, RAM inhibit 4, sdo1 growth -0.95 and Yeast lifespan up 4.
CCOC(=O)C1CCCN(C(=O)c2ccc3c(c2)N(Cc2ccccc2)C(=O)c2ccccc2S3=O)C1 (stereo not given) was read as RAM inhibit 3.
For Cc1cc(C(F)(F)F)c(C#N)c(N2CCOCC2)n1 the results were BB579 growth dn -11, RAM inhibit 0, sdo1 growth 0.59 and Yeast lifespan up -5.
For COc1ccccc1C(=O)/C=C/c1ccc(N2CCCCC2)c([N+](=O)[O-])c1 the results were BB579 growth dn -33, RAM inhibit 9.7*, sdo1 growth -0.39 and Yeast lifespan up 3.
Screening CSC[C@@H]1NC(=S)N(c2ccc(C)cc2)C1=O returned BB579 growth dn 9, RAM inhibit 1, sdo1 growth -0.86 and Yeast lifespan up 31*.
For O=C(O)c1cccc(CSc2nnc(-c3ccco3)o2)c1 the results were BB579 growth dn -32, RAM inhibit 2, sdo1 growth 0.22 and Yeast lifespan up 6.
Screening CCN(C(=O)COC(=O)c1ccc(OCc2c(C)noc2C)cc1)c1ccccc1 returned BB579 growth dn -29, RAM inhibit 3, sdo1 growth 5.2 and Yeast lifespan up 4.
For OCC1(CCc2ccccc2)CCN(Cc2cc(F)ccc2-n2cccn2)CC1 the results were RAM inhibit 2.
For CC1=NN(c2ccc(C(F)(F)F)cn2)C(=O)C1 the results were BB579 growth dn -23, RAM inhibit -1, sdo1 growth -0.38 and Yeast lifespan up 58*.
`COc1cccc(/C(C#N)=C/c2c(-c3ccc(Cl)cc3)nc3c(C)cccn23)c1` gave BB579 growth dn -8, RAM inhibit 0, sdo1 growth -1.5 and Yeast lifespan up 3.
Cc1cc(N2CCOCC2)ccc1/C=C1\SC(=O)N(C(C)C)C1=O was read as BB579 growth dn -15, RAM inhibit 11*, sdo1 growth -0.94 and Yeast lifespan up -13.
COc1ccc(C(=O)OCn2nnc3ccccc3c2=O)cc1OC was read as BB579 growth dn -26, RAM inhibit 8.8*, sdo1 growth -0.37 and Yeast lifespan up -23.
Cc1ccc(C(=O)O/N=C/c2c(N3CCOCC3)n(C)c3ccccc23)cc1 was read as BB579 growth dn 64*, RAM inhibit 1, sdo1 growth -0.56 and Yeast lifespan up -8.
`Cc1sc2ncnc(N/N=C/c3ccc(O)cc3)c2c1C` gave BB579 growth dn -21, RAM inhibit -1, sdo1 growth 0.53 and Yeast lifespan up -2.
`CS(=O)(=O)c1nsc2nc(=O)c(/C=C3\C=Nc4ccccc43)c(N)n12` gave RAM inhibit 9.9*.
Screening Cc1ccc(CSc2nnc(-c3ccc(S(=O)(=O)N4CCCC4)cc3)o2)cc1 returned BB579 growth dn -35, RAM inhibit 10*, sdo1 growth 0.32 and Yeast lifespan up 3.
`O=C(CNC(=O)c1ccc(Cl)cc1)OCC(=O)N1CCCC1` gave RAM inhibit 2.
CC1=CC(C)(C)N2C(=O)C3(NCCc4c3[nH]c3ccccc43)c3cccc1c32 (stereo not given) was read as RAM inhibit -1.
For Cc1cc([N+](=O)[O-])ccc1-c1ccc(C2Nc3ccccc3C(=O)N2O)o1 (stereo not given) the results were BB579 growth dn 50*, RAM inhibit 1, sdo1 growth 0.14 and Yeast lifespan up -14.
`COc1ccc(C(=O)Nc2ccc(N3CCN(C(=O)C(C)C)CC3)cc2)cc1[N+](=O)[O-]` gave BB579 growth dn -22, RAM inhibit 2, sdo1 growth 1.3 and Yeast lifespan up -2.
`O=c1c2sc(-c3ccccc3)cc2nc2n1CCC2` gave BB579 growth dn 83*, RAM inhibit 5 and sdo1 growth -2.4.
